# This is a sample that favours compounds with a hit; in the whole collection about 5.4% have one here.
# T cruzi repl – blocks replication of Trypanosoma cruzi. T. cruzi beta-gal in NIH3T3, luminescence, 90 h. inhibition, % (concentration not given with the values). 1.4% of 300,000 active;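 active = mean inhibition across valid replicates above about 55%, limit read from the data; inconclusive = mean below that limit but half or more replicates reach it; inactive = mean below it, under half of replicates reach it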;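 note: signal also drops with host cell toxicity which is not excluded here; 0% = plate median of DMSO wells and 100% = zero luminescence signal; higher percent means less beta-gal luminescence so fewer parasites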
#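 System: Mouse NIH/3T3 fibroblasts infected with β-gal-expressing T. cruzi Tulahuen C4 | Quantity: NIH/3T3 cells, 5,000 per well | Reagent: 5000 reporter trypomastigotes per well | Dosing: Compound pinned at 50 nL/well, DMSO | Schedule: 3 h host attachment, then at least 90 h co-culture | Detection: GalScreen luminescence, 60 min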
# CSC inhib – blocks cancer stem cells; cancer stem cell-like cells viability, luminescence; AID 2717; inhibition, % at 7.5 µM; 1.1% of 300,000 active; in the data active = inhibition above about 75%; inconclusive = no clear call, values can overlap the other calls; tested in HMLE shEcad cells
# Mdm2 MdmX PPI – human Mdm2/MdmX binding inhibition. O15151+Q00987. SaOS-2 split-luciferase Mdm2/MdmX complementation, luminescence. inhibition, % at 8 µM. 3% of 330,000 active. AID 485346;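 active = inhibition of at least 50% at 8 µM in the primary screen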
# Target sequence (O15151 whole entry, looked up): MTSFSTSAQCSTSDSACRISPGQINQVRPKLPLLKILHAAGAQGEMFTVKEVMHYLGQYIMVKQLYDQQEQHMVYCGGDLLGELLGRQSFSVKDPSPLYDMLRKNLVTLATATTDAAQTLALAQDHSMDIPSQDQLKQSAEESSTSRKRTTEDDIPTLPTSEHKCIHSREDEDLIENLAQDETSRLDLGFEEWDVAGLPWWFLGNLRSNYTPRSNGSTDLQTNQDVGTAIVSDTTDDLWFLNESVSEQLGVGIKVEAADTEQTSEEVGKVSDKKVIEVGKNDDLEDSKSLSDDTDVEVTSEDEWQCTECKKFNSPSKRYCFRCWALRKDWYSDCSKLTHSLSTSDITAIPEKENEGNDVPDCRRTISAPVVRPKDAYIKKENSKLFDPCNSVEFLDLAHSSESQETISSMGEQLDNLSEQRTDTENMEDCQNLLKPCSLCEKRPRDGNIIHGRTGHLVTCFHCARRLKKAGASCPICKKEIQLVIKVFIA
# Target sequence (Q00987 whole entry, looked up): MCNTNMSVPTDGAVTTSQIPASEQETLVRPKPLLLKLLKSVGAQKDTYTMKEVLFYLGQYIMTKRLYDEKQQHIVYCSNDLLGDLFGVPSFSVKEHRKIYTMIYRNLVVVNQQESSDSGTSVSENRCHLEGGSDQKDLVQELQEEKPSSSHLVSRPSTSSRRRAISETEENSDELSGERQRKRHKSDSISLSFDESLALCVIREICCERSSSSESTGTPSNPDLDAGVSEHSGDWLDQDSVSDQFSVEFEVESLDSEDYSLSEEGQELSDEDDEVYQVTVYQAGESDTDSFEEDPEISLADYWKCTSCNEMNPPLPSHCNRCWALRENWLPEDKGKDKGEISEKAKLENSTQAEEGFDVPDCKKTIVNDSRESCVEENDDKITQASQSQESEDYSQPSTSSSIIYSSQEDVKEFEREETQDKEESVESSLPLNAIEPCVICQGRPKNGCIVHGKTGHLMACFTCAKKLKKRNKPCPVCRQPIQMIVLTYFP
# aSyn 5UTR inh – MLPCN primary screen, SNCA 5' untranslated region. inhibition, % (tested at 7.5 µM). alpha-synuclein 5'UTR reporter, inhibitor activity. 0.82% of 300,000 active. AID 1813; in the data active = inhibition above about 60%; inconclusive = no clear call, values can overlap the other calls;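 note: H4 neuroglioblastoma cells stably carrying SNCA 5'UTR luciferase fusion; 0% = DMSO wells and 100% = positive control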
# SKKanGAS inh – blocks kanamycin growth of S. pyogenes SKKanGAS strain; BacTiter-Glo, 6 h; inhibition, % at 7.5 µM; 1.3% of 300,000 active; AID 1662;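 active = mean replicate score, as percent of positive control median, at least 50; inconclusive = mean below 50 but one replicate at or above 50; inactive = mean and every replicate below 50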;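 note: strain carries kanamycin resistance gene driven by streptokinase promoter and grows in 40 µg/ml kanamycin; loss of luminescence reflects streptokinase promoter inhibition or plain growth inhibition; 0% = median of DMSO wells and 100% = positive control at its reference dose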
# The depositor's hits bear a star; ? = inconclusive; · = no result shown.
SMILES,T cruzi repl,CSC inhib,Mdm2 MdmX PPI,aSyn 5UTR inh,SKKanGAS inh
Cc1cc(C)cc(-n2c(N)c(C(=O)Nc3c(C)n(C)n(-c4ccccc4)c3=O)c3nc4ccccc4nc32)c1,56.2*,12.1,39.2,48.2,31.6
N[C@@H](Cc1ccc(O)cc1)c1nnc([C@H](CO)NC(=O)C2CCNCC2)o1,-6.4,-6.3,20.6,-6.7,2.3
Cc1occc1C(=O)N1CCCC(CCC(=O)NCc2ccc(F)c(F)c2)C1 (configuration not stated),-5.9,-3.9,-12.9,-13.7,-5.5
CC(C)Cc1cc(C(=O)Nc2ccc3c(c2)OCO3)no1,-3.8,121.5*,-140.5,-183.8,-3.4
COc1cccc(OCc2cc(C(=O)N3CCNC(=O)C3Cc3ccccc3)no2)c1 (configuration not stated),-15.2,-5.0,-25.6,-74.4,1.4
CC1(C(=O)OCC(=O)Nc2nc(-c3ccc(F)c(F)c3)cs2)CC1(Cl)Cl (configuration not stated),2.1,6.0,42.2,-23.2,71.1*
CCOC(=O)c1nnn(-c2ccc([N+](=O)[O-])cc2[N+](=O)[O-])c1C,95.9*,13.8,7.2,-30.3,5.4
Cc1cc(C)c2nc(N3CCN(C)CC3)c(C#N)cc2c1,5.2,·,16.1,-48.8,-1.5
N#CC1=C(N)Oc2c(ccc3ccccc23)C1c1ccsc1 (configuration not stated),75.4*,·,-22.7,-4.3,-2.4
CC(COc1cccc2ccccc12)CN1CCN(C)CC1 (configuration not stated),66.1*,58.8,8.8,1.5,9.7
CCOc1ccc(C(=O)NC(=S)Nc2cccc(S(=O)(=O)NC3=NCCC3)c2)cc1,-2.3,38.8,49.7,110.8*,-2.9
CC(C)NC(=O)Nc1cccc2c1O[C@H](CN(C)C(=O)NC1CCCCC1)[C@@H](C)CN([C@H](C)CO)C2=O,·,5.2,-7.1,·,·
Nc1cc(Cl)ccc1C(=O)OCC(=O)N1CCCCCC1,·,-8.0,-22.5,·,·
O=C(CN1C(=O)NC2(CCCC2)C1=O)NCCc1ccccc1,·,-12.2,15.3,·,·
Cc1nc(N2CCN(C(=O)c3ccco3)CC2)c2c3c(sc2n1)CC(C)CC3 (configuration not stated),38.4,1.5,22.8,-16.4,11.8
Cc1nc(C2CCC3C4CCC5=CC(=O)CC[C@]5(C)C4CC[C@]23C)cs1 (some centres not stated),6.5,86.2*,39.0,-13.6,0.5
Cc1ccc(S(=O)(=O)NCC(c2cccnc2)N2CCN(Cc3ccccc3)CC2)cc1 (configuration not stated),57.0*,7.9,14.4,11.8,2.0
CC(C(=O)N1CCCC1)N1CCN(c2ccccc2O)CC1 (configuration not stated),-16.2,8.6,-5.4,-15.5,1.1
Cc1ccc(S(=O)(=O)Nc2ccc(O)c3ccccc23)c(C)c1,0.8,31.4,·,14.1,10.6
Cc1ccc2[nH]c(O)c(N=NC(=O)c3ccc(NS(=O)(=O)c4cccs4)cc3)c2c1,19.0,7.3,-42.2,-27.0,76.1*
CCOC(=O)N1CCN(C(=O)C2CCC(=O)N(Cc3cccc(C(F)(F)F)c3)C2)CC1 (configuration not stated),-3.2,-1.3,8.2,-18.5,-1.1
Nc1nc(CN2CCN(c3ccccc3)CC2)nc(N2CCCc3ccccc32)n1,-26.2,·,10.1,30.9,88.4*
O=C(N/N=C/c1cc(Cl)ccc1O)c1ccncc1,14.7,8.7,27.4,-2.0,98.9*
CC(C)c1ccccc1-n1c(SCc2cc(=O)oc3ccc4ccccc4c23)nnc1-c1cccnc1,13.7,75.8*,31.8,-22.8,23.7
COc1ccc(C(=O)CN2C(=O)c3ccccc3S2(=O)=O)cc1Br,-0.4,-3.6,23.1,55.5,14.2
SMILES,T cruzi repl,CSC inhib,Mdm2 MdmX PPI,aSyn 5UTR inh,SKKanGAS inh
Cc1cccc(C(=O)NC(C)C(=O)NC(c2nc3ccccc3[nH]2)C(C)C)c1 (configuration not stated),·,-2.2,-1.6,·,·
O=C(CSc1nc2nc(-c3cccs3)cc(C(F)(F)F)c2c(=O)[nH]1)Nc1c(F)c(F)c(F)c(F)c1F,-7.5,88.1*,41.4,4.2,42.1
COc1ccccc1-c1cn[nH]c1-c1ccc(OCc2ccc(F)cc2)cc1O,22.6,?,29.6,-3.3,51.2*
CS(=O)(=O)c1ccc(C(=O)OCC(=O)NC23CC4CC(CC(C4)C2)C3)cc1[N+](=O)[O-],2.5,155.0*,49.3,1.1,19.6
O=C(CSc1cccc[n+]1[O-])Nc1ccc(N2CCOCC2)cc1,-6.9,7.3,-8.5,-7.5,0.0
CCOC(=O)c1sc(NC(=O)c2cccnc2)c(C#N)c1C,-27.5,29.4,12.3,-48.4,5.4
CCN1CCCC1CNC(=O)c1ccc2c(c1)N(Cc1ccccc1F)C(=O)c1ccccc1S2(=O)=O (configuration not stated),30.1,·,19.9,-12.9,-4.2
Cn1c(CSCc2ccc(Cl)c(Cl)c2)n[nH]c1=S,3.6,6.4,-6.8,-3.8,-3.8
Cc1ccc(C)c(NC(=O)CN(C)C(=O)c2ccc3[nH]c4c(c3c2)CC(C)CC4)c1 (configuration not stated),3.8,26.0,1.5,-23.2,-0.4
COc1ccc(/C=C2/Sc3ccc(C(=O)N4CCc5ccccc5C4)cc3NC2=O)cc1,0.2,22.1,14.2,-16.2,101.6*
O=C(NC(=S)Nn1cnc2c(cnn2-c2ccccc2)c1=O)c1ccc(Oc2ccccc2)cc1,-6.8,14.6,2.4,-28.2,89.3*
COCCNC(=S)N(CCc1c(C)[nH]c2ccc(Cl)cc12)Cc1cccs1,51.6,79.4*,25.5,-10.2,31.9
COCc1cc(Sc2c(Cl)cccc2Cl)nc(-c2ccccc2)n1,10.6,7.2,20.4,9.5,66.5*
CCn1c(SCC(=O)N2CCN(c3ccc(F)cc3)CC2)nc2ccccc2c1=O,19.8,76.9*,8.3,21.3,8.9
CCCCSc1nc2ccc(Nc3nc(N4CCOCC4)nc(N4CCOCC4)n3)cc2s1,57.2*,-9.4,6.9,-13.6,36.0
CC1(c2ccc(OC(F)F)cc2)NC(=O)N(CC(=O)N2CCN(C(=O)c3ccco3)CC2)C1=O (configuration not stated),·,·,-21.2,·,·
Cc1ccc(-c2csc(NC(=O)c3ccccc3F)c2C(=O)O)cc1,-26.1,12.8,-0.9,-102.2,8.3
Cc1cccc(NS(=O)(=O)c2ccc(C(=O)N3CCCCCC3)cc2)c1C,7.6,·,14.2,-7.9,13.2
COc1ccc(-c2cc(C)no2)cc1S(=O)(=O)N1CCCCC1,-0.9,-13.7,6.7,20.1,-0.4
Cc1ccc(CN2CCN(Cc3nc4c(s3)CCCC4)CC2CCO)cc1 (configuration not stated),55.6*,9.9,-4.3,19.7,-7.5
CCCOc1ccc(N2C(=O)CC(N3CCN(CCN=CC4C(=O)CC(C)(C)CC4=O)CC3)C2=O)cc1 (configuration not stated),9.8,-11.5,27.2,-29.9,-15.8
Cc1ccc(CN2CCSCC2)cc1,-0.1,2.1,27.7,9.9,-3.7
Cc1sc(NC(=O)C2C3C=CC(C3)C2C(=O)O)c(C(N)=O)c1-c1ccc(C(C)C)cc1 (configuration not stated),-17.8,-3.0,-13.7,22.1,52.7*
CCCc1c(C(=O)NNc2cccc(Cl)c2)cnn1-c1ccccc1,17.7,79.9*,-3.4,-1.6,1.0
COc1ccc(C(=O)Nc2cccc(/C=C(\CCC(=O)O)c3nc4ccccc4s3)c2)cc1,-1.6,-9.7,6.2,-3.3,51.8*
Cc1ccc(N/N=C(\Cc2nc3ccccc3[nH]2)c2ccccc2)cc1,·,91.6*,·,·,·
COc1ccc(N2C(=O)N3[C@H](c4ccc(Br)cc4)[C@@H]4C(=O)N(C(C)(C)C)C(=O)[C@@H]4[C@]3(Cc3ccccc3)C2=O)cc1,15.5,-2.8,28.6,12.4,1.3
CN(C)CCCNc1c2c(nc3cc(-c4cccc(F)c4)nn13)CCC2,68.3*,4.0,42.0,12.0,2.8
